In ChEMBL document CHEMBL4732156, “Novel boronium salt exhibits substantial antibacterial activity when compared to a commercial quaternary ammonium disinfectant” (Bioorg Med Chem Lett, 2021):
The source made the active and inactive calls. The rule behind the calls is not given here.

Legend:
[1] = system: Erythrocyte; assay: Induction of hemolysis in RBC (unknown origin) at higher concentration; type: cell-based
[2] = system: Pseudomonas aeruginosa; assay: Antibacterial activity against Pseudomonas aeruginosa ATCC 27853 at 1:8 dilution incubated for 24 hrs by disc diffusion method; type: functional, organism-based
How it was run: (§1)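 Kirby-Bauer disc diffusion. 6 mm paper discs are loaded with 20 µL of the 1:8 (2.81 mg/mL) or 1:128 (0.17 mg/mL) dilution, dried 30 min and stored at 4–8 °C. A lawn of about 5.0×10^5 CFU/mL is swabbed onto Mueller–Hinton agar with the plate spinning. Plates are incubated 24 h at 37 °C and the inhibition zone is measured in mm by digital caliper.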

[3] = system: Staphylococcus aureus; assay: Antibacterial activity against Staphylococcus aureus ATCC 29213 assessed as reduction in bacterial growth incubated for 24 hrs by turbidity based analysis; type: functional
How it was run: (§2)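 Broth microdilution in Mueller–Hinton broth. Agents start from 4.5% stocks and are diluted two-fold in deionized water. Final well range is 22.5 to 0.02 mg/mL; inoculum is about 5.0×10^5 CFU/mL from 18–24 h SBA colonies. Plates are incubated 18–24 h at 37 °C in ambient air at 100 rpm. MIC is the lowest concentration giving a clear well on mirrored 3X visual reading.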

[4] = system: Escherichia coli; assay: Antibacterial activity against Escherichia coli ATCC 25922 at 1:8 dilution incubated for 24 hrs by disc diffusion method; type: functional, organism-based; how it was run: as §1
[5] = system: Escherichia coli; assay: Antibacterial activity against Escherichia coli ATCC 25922 at 1:128 dilution incubated for 24 hrs by disc diffusion method; type: functional, organism-based; how it was run: as §1
[6] = system: Pseudomonas aeruginosa; assay: Antibacterial activity against Pseudomonas aeruginosa ATCC 27853 at 1:128 dilution incubated for 24 hrs by disc diffusion method; type: functional, organism-based; how it was run: as §1
[7] = system: Erythrocyte; assay: Induction of hemolysis in RBC (unknown origin) at lower concentration; type: cell-based
[8] = system: Pseudomonas aeruginosa; assay: Antibacterial activity against Pseudomonas aeruginosa ATCC 27853 assessed as reduction in bacterial growth incubated for 24 hrs by turbidity based analysis; type: functional; how it was run: as §2
[9] = system: Escherichia coli; assay: Antibacterial activity against Escherichia coli ATCC 25922 assessed as reduction in bacterial growth incubated for 24 hrs by turbidity based analysis; type: functional; how it was run: as §2
[10] = system: Staphylococcus aureus; assay: Antibacterial activity against Staphylococcus aureus ATCC 29213 assessed as zone of inhibition at 1:128 dilution incubated for 24 hrs by disc diffusion method; type: functional; how it was run: as §1
[11] = system: Escherichia coli; assay: Potency index, ratio of MIC of BacDown QAC to MIC of compound for antibacterial activity against Escherichia coli ATCC 25922 assessed as reduction in bacterial growth incubated for 24 hrs by turbidity based analysis; type: functional
[12] = system: Pseudomonas aeruginosa; assay: Potency index, ratio of MIC of BacDown QAC to MIC of compound for antibacterial activity against Pseudomonas aeruginosa ATCC 27853 assessed as reduction in bacterial growth incubated for 24 hrs by turbidity based analysis; type: functional
[13] = system: Escherichia coli; assay: Bactericidal activity against Escherichia coli ATCC 25922 incubated for 24 hrs followed by transferring and culturing on SBA plate and measured after 18 to 24 hrs by agar plate based analysis; type: functional; conditions: time 42-48 hrs
How it was run: (§3)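 After 24 h of microdilution (about 5.0×10^5 CFU/mL, Mueller–Hinton broth, 37 °C, 100 rpm), 100 µL from each clear well, including the MIC well, is spread on 5% sheep blood agar. Plates are incubated 18–24 h at 37 °C. MBC is the first concentration giving zero colonies.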

[14] = system: Staphylococcus aureus; assay: Potency index, ratio of MIC of BacDown QAC to MIC of compound for antibacterial activity against Staphylococcus aureus ATCC 29213 assessed as reduction in bacterial growth incubated for 24 hrs by turbidity based analysis; type: functional
[15] = system: Staphylococcus aureus; assay: Antibacterial activity against Staphylococcus aureus ATCC 29213 assessed as zone of inhibition at 1:8 dilution incubated for 24 hrs by disc diffusion method; type: functional; how it was run: as §1
[16] = system: Pseudomonas aeruginosa; assay: Bactericidal activity against Pseudomonas aeruginosa ATCC 27853 incubated for 24 hrs followed by transferring and culturing on SBA plate and measured after 18 to 24 hrs by agar plate based analysis; type: functional; conditions: time 42-48 hrs; how it was run: as §3
[17] = system: Staphylococcus aureus; assay: Bactericidal activity against Staphylococcus aureus ATCC 29213 incubated for 24 hrs followed by transferring and culturing on SBA plate and measured after 18 to 24 hrs by agar plate based analysis; type: functional; conditions: time 42-48 hrs; how it was run: as §3

SMILES | Activity [1] | Activity [2] | MIC [3] [µg/mL] | Activity [4] | Activity [5] | Activity [6] | Activity [7] | MIC [8] [µg/mL] | MIC [9] [µg/mL] | inhibition zone (IZ) [10] [mm] | Ratio [11] | Ratio [12] | MBC [13] [µg/mL] | Ratio [14] | inhibition zone (IZ) [15] [mm] | MBC [16] [µg/mL] | MBC [17] [µg/mL]
CCCCCCCCCCCCCCCC[N+](C)(C)[BH2-][N+](C)(C)C.I | Toxic | inactive | > 22500 | inactive | inactive | inactive | Non-Toxic | > 22500 | > 22500 | – | – | – | – | – | – | – | –
CCCCCCCCCCCCCCCC[N+](C)(C)[BH2-][N+](C)(C)Cc1ccccc1.I | Toxic | inactive | 20 | inactive | inactive | inactive | Non-Toxic | 170 | 40 | 7.6 | 4 | 8 | 40 | 4 | 14.8 | 170 | 40
